Key:
Mus musculus = species: Mus musculus; experiment: Antinociceptive activity in mouse by using phenylbenzoquinone writing assay.; type: functional
Method in brief: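 Mice given test compound at an initial screening dose of 30 mg/kg. ED50 determined only for compounds producing a response in seven of ten animals, with 95% confidence limits (p < 0.05).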

[1] = target: Prostaglandin E2 receptor EP1 (Cavia porcellus); experiment: PGE-2 (EP1 subtype) antagonistic activity as PGE2-stimulated guinea pig ileum muscle strip assay; conditions: read-out: pA2 (converted)

SMILES	ED50 (Mus musculus) [mg/kg]	Kb [1] [nM]
O=C(NNC(=O)C(F)(F)C(O)c1ccccn1)N1Cc2ccccc2Oc2ccc(Cl)cc21 (stereo not drawn)	9.1	31.6
O=C(CCc1ccncc1)NNC(=O)N1Cc2ccccc2Oc2ccc(Cl)cc21	6.8	316
O=C(CNC(=O)C(F)(F)C(O)c1ccccn1)N1Cc2ccccc2Oc2ccc(Cl)cc21 (stereo not drawn)	8.1	
O=C(CCSCc1ccco1)NCC(=O)N1Cc2ccccc2Oc2ccc(Cl)cc21		39.8
O=C(CCSCc1ccco1)NNC(=O)N1Cc2ccccc2Oc2ccc(Cl)cc21	0.9	
O=C(CCSCc1ccco1)CNC(=O)N1Cc2ccccc2Oc2ccc(Cl)cc21		63.1
CCS(=O)(=O)CCC(=O)CNC(=O)N1Cc2ccccc2Oc2ccc(Cl)cc21		2510
O=C(CCc1ccncc1)NCC(=O)N1Cc2ccccc2Oc2ccc(Cl)cc21		2000
CCS(=O)(=O)CCC(=O)NCC(=O)N1Cc2ccccc2Oc2ccc(Cl)cc21		2000
CCS(=O)(=O)CCC(=O)NNC(=O)N1Cc2ccccc2Oc2ccc(Cl)cc21	7.4	1580

— ChEMBL document CHEMBL1129733, “Aminoacetyl moiety as a potential surrogate for diacylhydrazine group of SC-51089, a potent PGE2 antagonist, and its analogs” (J Med Chem, 1996)
